Assay results pooled from the literature.
Lines come from different studies, so protocols differ.
Target: Serine/threonine-protein kinase PLK4 (PLK4, Homo sapiens, UniProt O00444)
One construct used (O00444 1-970): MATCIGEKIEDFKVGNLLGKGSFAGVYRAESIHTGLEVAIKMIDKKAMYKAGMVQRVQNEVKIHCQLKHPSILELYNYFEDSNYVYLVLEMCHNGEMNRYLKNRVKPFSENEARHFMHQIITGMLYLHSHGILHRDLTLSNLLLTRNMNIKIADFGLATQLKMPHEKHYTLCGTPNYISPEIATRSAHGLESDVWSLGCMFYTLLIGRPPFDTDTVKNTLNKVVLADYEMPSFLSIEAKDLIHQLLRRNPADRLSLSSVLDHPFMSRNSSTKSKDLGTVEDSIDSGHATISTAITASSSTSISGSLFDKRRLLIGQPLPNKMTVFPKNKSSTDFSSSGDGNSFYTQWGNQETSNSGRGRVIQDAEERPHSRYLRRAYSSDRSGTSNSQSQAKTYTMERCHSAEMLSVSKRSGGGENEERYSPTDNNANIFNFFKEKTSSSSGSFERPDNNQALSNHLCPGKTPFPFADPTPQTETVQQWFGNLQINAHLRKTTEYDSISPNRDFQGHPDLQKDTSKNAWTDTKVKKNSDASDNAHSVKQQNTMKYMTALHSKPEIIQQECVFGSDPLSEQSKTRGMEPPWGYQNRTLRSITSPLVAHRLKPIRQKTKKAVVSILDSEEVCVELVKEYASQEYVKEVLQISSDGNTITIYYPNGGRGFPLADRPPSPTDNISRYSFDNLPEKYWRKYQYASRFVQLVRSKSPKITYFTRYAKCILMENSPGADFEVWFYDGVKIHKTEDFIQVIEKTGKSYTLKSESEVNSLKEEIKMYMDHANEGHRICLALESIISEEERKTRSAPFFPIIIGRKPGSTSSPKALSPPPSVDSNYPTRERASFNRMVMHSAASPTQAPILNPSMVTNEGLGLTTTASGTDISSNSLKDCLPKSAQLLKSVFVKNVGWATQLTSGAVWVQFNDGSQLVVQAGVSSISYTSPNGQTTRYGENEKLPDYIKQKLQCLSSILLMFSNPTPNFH

CN(C)c1nccc(-c2cnc3ncccn23)n1 — remaining binding (binding; 1 µM): 68%
O=C(NCCCN1CCOCC1)c1ccc(Nc2nccc(-c3cc4ccccc4s3)n2)cc1 — remaining binding (binding; competition with immobilised ligand; 1 µM): 58%
O=C(N1CCS(=O)(=O)CC1)N1C[C@H](c2ccc(OC(F)(F)F)cc2)C[C@H](c2nc(C3CC3)no2)C1 — remaining binding (cell-free assay; competition with immobilised ligand; 1 µM): 100%
COc1cc(C(=O)N2CCC(N3CCN(C)CC3)CC2)ccc1Nc1ncc2c(n1)N(C)c1ccccc1C(=O)N2C — remaining binding (binding; competition with immobilised ligand; 10 µM): 0%
Cc1cnn2ncc(-c3ccnc(N(C)C)n3)c2c1 — remaining binding (binding; 1 µM): 74%
N#CC1(c2ccccn2)CCN(Cc2cc(C(=O)N3CCCC3)c(=O)n3ccccc23)CC1 — remaining binding (cell-free assay; competition with immobilised ligand; 1 µM): 87%
FC(F)(F)Oc1cccc(-c2cnc3ccc(-c4ccncc4)nn23)c1 — remaining binding (cell-free assay; competition with immobilised ligand; 5 µM): 91%
O=C(c1ccc(Nc2nccc(-c3cc4ccccc4s3)n2)cc1)N1CCC(N2CCCC2)CC1 — remaining binding (binding; competition with immobilised ligand; 1 µM): 56%
CC(=O)Nc1c(C(C)=O)c(=O)n(C)c2nc(-c3ccc(Cl)cc3Cl)c(-c3ccc(Cl)cc3)cc12 — remaining binding (cell-free assay; competition with immobilised ligand; 1 µM): 100%
CN(C)c1ncc(F)c(-c2cnn3ncccc23)n1 — remaining binding (binding; 1 µM): 100%
CC(C)(O)c1cncc(-c2nc3ccc(F)cc3n2C2CC2)c1 — remaining binding (cell-free assay; competition with immobilised ligand; 1 µM): 79%
COc1cnc(Nc2cccc(S(N)(=O)=O)c2)nc1N1CCN(c2ccccc2)CC1 — remaining binding (binding; competition with immobilised ligand; 1 µM): 99%
CS(=O)(=O)N1CCCC(NC(=O)[C@H](CCC2CCCCC2)NC(=O)c2ccc(CNc3ncnc4c3nnn4-c3ccccc3)cc2)C1 (some centres unmarked) — remaining binding (cell-free assay; competition with immobilised ligand; 0.1 µM): 82%
Cc1cnc(Nc2ccc(C(=O)N3CCC(N4CCCC4)CC3)cc2)nc1-c1cc2ccccc2s1 — remaining binding (binding; competition with immobilised ligand; 1 µM): 14%
CCN1CCN(Cc2ccc(C(=O)Nc3ccc(C)c(Oc4ccc5c(c4)CC(=O)N5)c3)cc2C(F)(F)F)CC1 — remaining binding (binding; competition with immobilised ligand; 1 µM): 100%
N#Cc1ccccc1CSc1nnc2c(n1)[nH]c1ccccc12 — remaining binding (binding; competition with immobilised ligand; 10 µM): 100%
O=C(NCC1CCOCC1)c1n[nH]cc1NC(=O)c1c(F)cccc1F — remaining binding (binding; competition with immobilised ligand; 1 µM): 75%
C=CC(=O)N1CCC(C(=O)NCC(=O)N2CCN(c3nc(-c4cnc(N)nc4C(F)F)nc(N4CCOCC4)n3)CC2)CC1 — remaining binding (binding; competition with immobilised ligand; 1 µM): 89%
C[C@@H]1CCN(c2nccc(-c3cnn4ncccc34)n2)C1 — remaining binding (binding; 1 µM): 100%
O=C1CCc2cc(Nc3cc(OC4CCOCC4)c([N+](=O)[O-])cc3Cl)ccc2N1 — remaining binding (cell-free assay; competition with immobilised ligand; 1 µM): 86%
N[C@H]1CCN(c2nccc(-c3cnn4ncccc34)n2)C1 — remaining binding (binding; 1 µM): 100%
CN([C@@H]1CCc2c(CC(=O)O)c3cc(S(C)(=O)=O)ccc3n2C1)S(=O)(=O)c1ccc(F)cc1 — remaining binding (cell-free assay; competition with immobilised ligand; 1 µM): 100%
COc1ncc2cc3ccccc3nc2c1C#N — remaining binding (cell-free assay; competition with immobilised ligand; 5 µM): 100%
Cc1cc(C)c(-n2ccn3nc(-c4cccnc4)cc23)cc1NC(=O)c1cc(C#N)cc(S(F)(F)(F)(F)F)c1 — remaining binding (cell-free assay; competition with immobilised ligand; 0.1 µM): 64.1%
CN(CCCC(F)(F)F)c1nccc(-c2cnn3ncccc23)n1 — remaining binding (binding; 1 µM): 100%
C[C@@H]1CN(c2ccc3ncc(-c4ccc5[nH]nc(C6CC6)c5c4)n3n2)C[C@H](C)O1 — remaining binding (binding; competition with immobilised ligand; 0.5 µM): 90%
